Assay results: ChEMBL document CHEMBL2385050 (J Med Chem, 2013)
One block for each compound: values may come before it.

How the values were obtained:
Aromatase [1] = molecular target: T1, Aromatase (Homo sapiens, UniProt P11511); assay: Inhibition of human recombinant microsomal aromatase-mediated 7-methoxy-4-trifluoromethylcoumarin conversion to 7-hydroxytrifluoromethylcoumarin at 50 uM preincubated for 10 mins measured after 30 mins by fluorescence assay relative to control; settings: probe 7-methoxy-4-trifluoromethylcoumarin
T1 sequence (P11511 whole entry): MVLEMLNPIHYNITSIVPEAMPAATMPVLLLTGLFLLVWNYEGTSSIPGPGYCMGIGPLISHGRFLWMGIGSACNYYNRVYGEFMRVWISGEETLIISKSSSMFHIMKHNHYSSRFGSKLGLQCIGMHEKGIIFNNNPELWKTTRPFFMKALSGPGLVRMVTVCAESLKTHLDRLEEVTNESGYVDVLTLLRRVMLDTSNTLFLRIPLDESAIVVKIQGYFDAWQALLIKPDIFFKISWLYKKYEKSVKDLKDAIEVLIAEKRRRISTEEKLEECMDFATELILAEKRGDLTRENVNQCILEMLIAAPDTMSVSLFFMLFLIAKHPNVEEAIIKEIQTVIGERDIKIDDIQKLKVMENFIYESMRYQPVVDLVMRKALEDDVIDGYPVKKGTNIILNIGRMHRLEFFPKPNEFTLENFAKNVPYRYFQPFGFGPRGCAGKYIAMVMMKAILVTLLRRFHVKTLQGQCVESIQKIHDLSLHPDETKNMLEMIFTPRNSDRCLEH
How it was run: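 Recombinant human CYP19 microsomal incubation, linear-range conditions. Samples in methanol or methanol/dichloromethane, prewarmed 10 min at 37 °C with NADPH-regenerating cofactor mix. Enzyme and MFC substrate added in 0.1 M potassium phosphate pH 7.4; 30 min reaction; stopped with Tris base in acetonitrile. HFC read at Ex/Em 409/530 nm against a standard curve. Result is % activity remaining vs vehicle; mean of at least three experiments.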

[2] = molecular target: T2, Estrogen receptor (Homo sapiens) (UniProt P03372); assay: Displacement of fluorescent ES2 from human recombinant ERalpha at 100 uM after 2 hrs by fluorimetric analysis relative to control
T2 sequence (whole entry): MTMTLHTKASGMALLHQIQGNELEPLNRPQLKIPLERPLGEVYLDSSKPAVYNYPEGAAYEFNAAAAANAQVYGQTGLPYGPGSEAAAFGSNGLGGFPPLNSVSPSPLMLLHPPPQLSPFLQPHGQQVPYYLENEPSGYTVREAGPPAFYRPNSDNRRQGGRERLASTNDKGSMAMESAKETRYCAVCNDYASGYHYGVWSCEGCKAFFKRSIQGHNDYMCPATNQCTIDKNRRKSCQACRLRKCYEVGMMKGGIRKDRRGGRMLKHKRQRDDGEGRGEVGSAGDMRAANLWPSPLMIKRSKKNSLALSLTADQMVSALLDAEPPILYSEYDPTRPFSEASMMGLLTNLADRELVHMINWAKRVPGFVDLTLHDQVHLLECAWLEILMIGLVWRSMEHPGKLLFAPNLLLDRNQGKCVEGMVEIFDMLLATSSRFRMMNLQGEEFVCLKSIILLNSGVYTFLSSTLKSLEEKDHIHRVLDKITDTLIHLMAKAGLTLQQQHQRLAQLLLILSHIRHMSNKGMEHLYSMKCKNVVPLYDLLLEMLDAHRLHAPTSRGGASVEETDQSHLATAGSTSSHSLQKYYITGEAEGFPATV
How it was run: (§1)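 Fluorescence polarization competition with fluorescent estrogen ligand ES2 (9 nM) and recombinant human ER-α (30 nM) or ER-β (20 nM). Buffer: 100 mM potassium phosphate, 100 μg/mL BGG, 0.02% NaN3. Samples in methanol or methanol/dichloromethane; 2 h incubation protected from light. Read at Ex/Em 485/530 nm. Result is % polarization remaining vs vehicle control; mean of at least three experiments.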

[3] = molecular target: Estrogen receptor beta (Homo sapiens) (UniProt Q92731); assay: Displacement of fluorescent ES2 from human recombinant ERbeta at 100 uM after 2 hrs by fluorimetric analysis relative to control; how it was run: as §1
Mus musculus [4] = assay: Tmax in NOD/SCID mouse at 100 mg/kg, po by LC-MS-MS analysis; type: ADME, organism-based; set-up: dose 100 mg/kg, route oral; settings: in vivo
How it was run: (§2)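 Mixed E,Z material (E:Z 45:55 by LC-MS-MS), 100 mg/kg single oral gavage, 10-week-old female NOD/SCID mice. Each mouse bled once by tail vein (n = 3 per time point), sampling up to 24 h. Plasma E and Z isomers quantified by LC-MS-MS. Parameters are from mean plasma concentrations (n = 3).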

[5] = Apparent volume of distribution during terminal phase in NOD/SCID mouse at 100 mg/kg, po by LC-MS-MS analysis; type: ADME, organism-based; set-up: dose 100 mg/kg, route oral; settings: in vivo, read-out: Vz/F; how it was run: as §2
Mus musculus [6] = assay: Cmax in NOD/SCID mouse at 100 mg/kg, po by LC-MS-MS analysis; type: ADME, organism-based; set-up: dose 100 mg/kg, route oral; settings: in vivo; how it was run: as §2
[7] = Apparent oral clearance in NOD/SCID mouse at 100 mg/kg, po by LC-MS-MS analysis; type: ADME, organism-based; set-up: dose 100 mg/kg, route oral; settings: in vivo; how it was run: as §2
Mus musculus [8] = assay: Half life in NOD/SCID mouse at 100 mg/kg, po by LC-MS-MS analysis; type: ADME, organism-based; set-up: dose 100 mg/kg, route oral; settings: in vivo; how it was run: as §2
Mus musculus [9] = assay: Clast in NOD/SCID mouse at 100 mg/kg, po by LC-MS-MS analysis; type: ADME, organism-based; set-up: dose 100 mg/kg, route oral; settings: in vivo; how it was run: as §2
Estrogen receptor = molecular target: T3, Estrogen receptor (Homo sapiens, UniProt P03372); assay: Displacement of fluorescent ES2 from human recombinant ERalpha after 2 hrs by fluorimetric analysis
T3 sequence (P03372 whole entry): T2 sequence (whole entry)

[10] = (§3) AUClast in NOD/SCID mouse at 100 mg/kg, po by LC-MS-MS analysis; type: ADME, organism-based, Plasma; set-up: time 0 - last, dose 100 mg/kg, route oral; settings: NOD/SCID, plasma; how it was run: as §2
Mus musculus [11] = assay: as §3; type: ADME, organism-based, Plasma; set-up: time 0 - last, dose 100 mg/kg, route oral; settings: in vivo; how it was run: as §2
Aromatase [12] = molecular target: T1, Aromatase; assay: Inhibition of human recombinant placental aromatase
How it was run: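 Recombinant human aromatase (CYP19) in microsomal incubations with fluorogenic substrate MFC, read as conversion to HFC. Compounds in methanol or methanol/dichloromethane, prewarmed 10 min at 37 °C with NADPH-regenerating mix, then enzyme/substrate in 0.1 M potassium phosphate pH 7.4 added. Activity given as % of vehicle control.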

Aromatase [13] = molecular target: T1, Aromatase; assay: Inhibition of human recombinant microsomal aromatase-mediated 7-methoxy-4-trifluoromethylcoumarin conversion to 7-hydroxytrifluoromethylcoumarin preincubated for 10 mins measured after 30 mins by fluorescence assay
How it was run: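 Recombinant human CYP19 with MFC substrate in 0.1 M potassium phosphate pH 7.4; samples in methanol or methanol/dichloromethane, prewarmed 10 min at 37 °C with NADPH-generating cofactor mix (NADP+, MgCl2, glucose-6-phosphate, G6PDH), then 30 min reaction, stopped with 0.1 M Tris base in acetonitrile.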

Sequence of Estrogen receptor beta (Homo sapiens) (Q92731 whole entry): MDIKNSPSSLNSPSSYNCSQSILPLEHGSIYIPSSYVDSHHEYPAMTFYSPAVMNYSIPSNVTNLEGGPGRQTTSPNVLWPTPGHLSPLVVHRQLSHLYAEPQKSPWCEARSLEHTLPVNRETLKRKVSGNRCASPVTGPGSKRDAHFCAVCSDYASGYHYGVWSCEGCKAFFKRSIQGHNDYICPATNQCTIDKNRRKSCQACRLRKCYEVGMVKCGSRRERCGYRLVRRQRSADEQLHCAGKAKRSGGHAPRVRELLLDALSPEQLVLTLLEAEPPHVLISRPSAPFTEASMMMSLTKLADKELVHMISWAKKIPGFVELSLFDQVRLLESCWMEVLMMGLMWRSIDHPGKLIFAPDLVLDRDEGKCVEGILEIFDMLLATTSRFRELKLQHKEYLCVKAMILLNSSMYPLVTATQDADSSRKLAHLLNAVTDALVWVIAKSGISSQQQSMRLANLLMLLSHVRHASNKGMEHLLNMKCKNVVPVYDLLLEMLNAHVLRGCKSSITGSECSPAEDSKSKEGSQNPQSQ

inhibition at 0.5 h, 50 µM (Aromatase [1]): 8% | Activity [2]: 68% | Activity [3]: 68%
Structure (SMILES): CC/C(=C(/c1ccc(O)cc1)c1ccc(OC(=O)C(C)(C)C)cc1)c1ccccc1

Tmax (Mus musculus [4]): 1 h | Vd/F [5]: 0.5 L | Cmax (Mus musculus [6]): 2.1 µg/mL | CL/F [7]: 0.267 mL/min | t1/2 (Mus musculus [8]): 22.7 h | Clast (Mus musculus [9]): 0.9 µg/mL | EC50 (Estrogen receptor): 17 nM | AUC(0-t) [10]: 35100 ng·h/mL
Structure (SMILES): CC/C(=C(\c1ccc(O)cc1)c1ccc(OCCN)cc1)c1ccccc1

Tmax (Mus musculus [4]): 2 h | Vd/F [5]: 2.8 L | Cmax (Mus musculus [6]): 0.7 µg/mL | CL/F [7]: 1.52 mL/min | t1/2 (Mus musculus [8]): 21.4 h | Clast (Mus musculus [9]): 0.1 µg/mL | EC50 (Estrogen receptor): 58.7 nM | AUClast (Mus musculus [11]): 5.8 µg·h/mL
Structure (SMILES): CC/C(=C(/c1ccc(O)cc1)c1ccc(OCCN)cc1)c1ccccc1

Activity [2]: 80%
Structure (SMILES): CCC(=C(c1ccc(O)cc1)c1ccc(O)cc1)c1ccccc1

inhibition at 0.5 h, 50 µM (Aromatase [1]): 0% | Activity [2]: 56% | Activity [3]: 45%
Structure (SMILES): CC/C(=C(/c1ccc(OCC(N)=O)cc1)c1ccc(OC(=O)C(C)(C)C)cc1)c1ccccc1

Structure (SMILES): CCC(=C(c1ccc(O)cc1)c1ccc(OCCN(C)C)cc1)c1ccccc1
IC50 (Aromatase [12]): 530 µM

IC50 (Aromatase [12]): 6 µM
Structure (SMILES): CC/C(=C(\c1ccc(O)cc1)c1ccc(OCCNC)cc1)c1ccccc1 (mixture of isomers) [ENDOXIFEN]

IC50 (Aromatase [13]): 9.26 µM | Activity [2]: 57% | Activity [3]: 71%
Structure (SMILES): CC/C(=C(\c1ccc(O)cc1)c1ccc(OCC(N)=O)cc1)c1ccccc1
